Bioassay records from PubChem.
An excerpt weighted towards active compounds, which were near 1.8% of everything screened.
GalR3 antag: human GalR3 antagonism. inhibition, % at 3 µM. HEK293 GalR3-CNG cAMP membrane potential fluorescence; galR3 body fused to GalR1 C-terminus. actives 0.44% (n = 360,000);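 active means inhibition above the screen-wide average plus 3 SD, cut at about 13% in these data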;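 further: forskolin and galanin both at EC90 stimulate the cells; cAMP rise reported by CNG channel membrane potential dye signal; 0% = forskolin plus galanin with DMSO and 100% = forskolin alone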
Target sequence (O60755 1-299 limits assumed): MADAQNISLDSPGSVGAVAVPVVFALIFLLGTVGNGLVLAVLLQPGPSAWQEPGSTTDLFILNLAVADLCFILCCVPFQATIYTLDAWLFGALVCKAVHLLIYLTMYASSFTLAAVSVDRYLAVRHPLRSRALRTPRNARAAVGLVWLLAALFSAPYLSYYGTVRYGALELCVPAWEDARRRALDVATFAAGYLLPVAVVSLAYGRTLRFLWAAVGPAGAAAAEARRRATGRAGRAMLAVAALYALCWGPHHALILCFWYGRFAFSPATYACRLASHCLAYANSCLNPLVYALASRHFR
Gli-Sufu antag: blocks Gli-Sufu signaling in a luciferase reporter; AID 588413; Sufu-KO-LIGHT fibroblasts, Gli luciferase reporter luminescence; actives 0.74% (n = 340,000); inhibition, % at 5 µM;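 active means inhibition above about 55%, limit read from the data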;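 further: 0% = DMSO-treated cells and 100% = wells with medium but no cells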
NR2E3 ag-1: NR2E3 (human) agonism; actives 0.12% (n = 320,000); AID 2300; inhibition of corepressor binding, % at 4.78 µM; GST-NR2E3/biotin-RetCOR TR-FRET, 1536-well;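 active means percent inhibition above the cutoff of mean plus 3 SD of all tested compounds, set per screening campaign, cut at about 20% in these data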;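 further: 0% = DMSO wells and 100% = biotin wells as full block of FRET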
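Test system – NR2E3–RetCOR corepressor complex · Quantity – NR2E3 fusion 1.35 nM · Buffer or medium – Tris pH 7.5 · Incubation – Compound–protein incubation for 5 h at 4 °C · Technique – TR-FRET, Eu(K)-anti-GST donor, streptavidin-D2 acceptor, ex 340, em 617/671 nm · Evaluation – percent inhibition of 671/617 nm emission ratio versus biotin and DMSO controls · Plate – 1536-well format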
Jurkat NFkB inh: lowers PMA/ionomycin-induced NF-kB signal in Jurkat cells. AID 435003. actives 0.53% (n = 330,000). PMA/ionomycin-induced NF-kB luciferase reporter, luminescence. inhibition, % at 4 µM; in the data active means inhibition above about 50%
NR2E3 ag-2: agonists of human NR2E3 nuclear receptor; Q9Y5X4; CHO-S Gal4-NCOR/VP16-NR2E3 two-hybrid, luciferase; inhibition of corepressor binding, % at 3.98 µM; actives 0.35% (n = 360,000);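 active means inhibition above the mean of all tested compounds plus 3 SD, cut at about 70% in these data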;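 further: 0% = DMSO with NR2E3 transfected cells and 100% = cells lacking NR2E3 construct; higher means lower luciferase signal from less NR2E3 corepressor binding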
697 NFkB inh: lowers PMA/ionomycin-induced NF-kB signal in 697 B cells. 697 B-cell NF-kB luciferase reporter, 16 h. inhibition, % at 4 µM. actives 0.33% (n = 330,000). AID 435022; in the data active means inhibition above about 35%
NR2E3 ag conf: confirmation of human NR2E3 agonists. shares compounds with NR2E3 ag-2. actives 51% (n = 2,300). inhibition, % at 3.98 µM. CHO-S mammalian two-hybrid NR2E3-NCOR, luciferase luminescence. AID 624378;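 active means average inhibition above a cutoff equal to the mean inhibition of all tested compounds plus one SD, cut at about 70% in these data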;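 further: 0% = DMSO in NR2E3 cells and 100% = DMSO in cells lacking NR2E3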
GAL4-VP16 luc: GAL4-VP16 reporter inhibition in NR2E3 agonist counterscreen. shares compounds with NR2E3 ag-2. CHO-S GAL4-VP16 luciferase reporter, luminescence. inhibition, % at 3.98 µM. actives 29% (n = 2,300);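 active means mean inhibition above a cutoff equal to the average over all tested compounds plus one standard deviation, cut at about 70% in these data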;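 further: luciferase from a UAS reporter driven by GAL4-VP16 transactivation; 0% = DMSO with VP16-transfected cells and 100% = DMSO with cells lacking VP16; higher means less reporter light so more repression of VP16 activity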
An asterisk follows results filed as active; nt = no result given.

SMILES | GalR3 antag | Gli-Sufu antag | NR2E3 ag-1 | Jurkat NFkB inh | NR2E3 ag-2 | 697 NFkB inh | NR2E3 ag conf | GAL4-VP16 luc
COc1cccc(C(=O)NCC2CCN(C(=O)C(=O)c3cc4ccccc4o3)CC2)c1 | -4 | nt | nt | nt | nt | nt | nt | nt
Cc1noc(C)c1S(=O)(=O)N(C)C[C@H]1Oc2ccc(NS(=O)(=O)c3cn(C)cn3)cc2C(=O)N([C@H](C)CO)C[C@@H]1C | 2 | -7 | nt | 0 | 3 | -3 | nt | nt
CN(Cc1ccc(F)cc1)C(=O)c1cc(COc2ccc(-n3cncn3)cc2)on1 | -3 | 29 | nt | 10 | 73* | -19 | 61 | 63
COCCN=C1NN=C(c2cc(C)n(CC3CCCO3)c2C)CS1 (stereo not drawn) | -7 | -2 | 0 | -1 | -17 | -6 | nt | nt
Cc1ccc(Nc2nc(N3CCOCC3)c3ccccc3n2)cc1 | -5 | 1 | 1 | -9 | 21 | -14 | nt | nt
Cc1ccc(-c2nc(CSCC(=O)NCC3CCCO3)c(C)o2)cc1 (stereo not drawn) | -6 | -26 | 1 | -8 | 49 | 17 | 62 | 45
O=C(Nc1cccc(NC(=O)c2ccc3c(c2)OCO3)c1)c1ccccc1 | -2 | -4 | -1 | -26 | -37 | 5 | nt | nt
CC1=C(C)/C(=N\OS(=O)(=O)c2ccc(C)cc2)C=CC1=O | 5 | -1 | -1 | nt | 71* | nt | 8 | 4
CC(C)n1nnnc1SCC(=O)NC1CCCC1 | -7 | 19 | 6 | 5 | -32 | 4 | nt | nt
O=C(Nc1ccc(Br)cc1)c1cccc(S(=O)(=O)Nc2cnc3ccccc3c2)c1 | 1 | 5 | 2 | 4 | 84* | -13 | 98* | 86*
Cc1ccc(-n2c(C)nc3c(cnn3-c3ccc(F)cc3)c2=O)cc1C | -1 | 19 | 0 | -5 | 55 | -66 | 88* | 60
COC(=O)c1cc2c(c3c4cc(OC)ccc4n(C(=O)c4ccccc4)c13)C(=O)N(C1CCCCC1)C2 | -3 | nt | nt | nt | nt | nt | nt | nt
Cc1cc(-c2csc(NC(=O)c3ccc(S(=O)(=O)N(C)C)cc3)n2)c(C)n1-c1ccccc1 | -5 | 7 | -2 | 8 | -21 | -17 | nt | nt
COc1ccc(NC(=O)c2sc(=O)n(Cc3ccc(F)c(Cl)c3)c2C)cc1OC | -1 | nt | nt | nt | 57 | nt | 76* | 28
O=C(O)CC1(CC(=O)Nc2cc(C(F)(F)F)cc(C(F)(F)F)c2)CCCCC1 | -3 | -3 | -1 | 17 | 58 | 17 | 88* | 45
COc1ccc(Cl)cc1-c1cc(C(=O)NC2CCCCC2)[nH]n1 | -7 | nt | nt | nt | -39 | nt | nt | nt
COc1ccc(NS(=O)(=O)c2cccc(C(=O)OCC(=O)N3CCN(c4ccc(OC)cc4)CC3)c2)cc1 | 1 | 20 | 2 | 19 | 63 | -22 | 28 | 50
COc1cnc(-c2ccccn2)nc1Oc1ccc(F)cc1F | -4 | -1 | 4 | -28 | 44 | -24 | nt | nt
O=C(CN1C(=O)NC2(CCCC2)C1=O)OCc1cccc(Br)c1 | -6 | -1 | 0 | -4 | 5 | 13 | nt | nt
COc1ccccc1CCNC(=O)CN1C(=O)c2ccccc2S1(=O)=O | -2 | 8 | -3 | 2 | -9 | 16 | nt | nt
COCC#Cc1ccc2c(c1)O[C@H](CN(C)C(=O)c1ccccc1)[C@@H](C)CN([C@H](C)CO)S2(=O)=O | -3 | nt | nt | nt | nt | nt | nt | nt
NC(=O)C12NC(Cc3ccccc31)c1ccccc12 (stereo not drawn) | -1 | nt | nt | nt | nt | nt | nt | nt
N/C(=N\OC(=O)c1ccc(Cl)cc1Cl)c1ccccn1 | -2 | -26 | -2 | 28 | -43 | -24 | nt | nt
CCOC(=O)C1(CCOc2ccccc2)CCN(Cc2cccc(OCCO)c2)CC1 | -13 | 24 | -2 | -13 | 2 | -21 | nt | nt
CC(=O)NC(c1cccs1)c1cc([N+](=O)[O-])c2cccnc2c1O (stereo not drawn) | -5 | -14 | 2 | nt | 81* | nt | 98* | 54
